Measured values: ChEMBL document CHEMBL3792376, “Exploiting the Chromone Scaffold for the Development of Inhibitors of Corticosteroid Biosynthesis” (J Med Chem, 2016)

Key:
[1] = biological target: T1, Cytochrome P450 11B2, mitochondrial (Homo sapiens, UniProt P19099); assay: Inhibition of human CYP11B2 expressed in V79 MZh cells using [1,2-3H]-11-deoxycorticosterone as substrate for 30 mins by HPTLC analysis; assay type: cell-based, V79MZh
T1 sequence (P19099 whole entry): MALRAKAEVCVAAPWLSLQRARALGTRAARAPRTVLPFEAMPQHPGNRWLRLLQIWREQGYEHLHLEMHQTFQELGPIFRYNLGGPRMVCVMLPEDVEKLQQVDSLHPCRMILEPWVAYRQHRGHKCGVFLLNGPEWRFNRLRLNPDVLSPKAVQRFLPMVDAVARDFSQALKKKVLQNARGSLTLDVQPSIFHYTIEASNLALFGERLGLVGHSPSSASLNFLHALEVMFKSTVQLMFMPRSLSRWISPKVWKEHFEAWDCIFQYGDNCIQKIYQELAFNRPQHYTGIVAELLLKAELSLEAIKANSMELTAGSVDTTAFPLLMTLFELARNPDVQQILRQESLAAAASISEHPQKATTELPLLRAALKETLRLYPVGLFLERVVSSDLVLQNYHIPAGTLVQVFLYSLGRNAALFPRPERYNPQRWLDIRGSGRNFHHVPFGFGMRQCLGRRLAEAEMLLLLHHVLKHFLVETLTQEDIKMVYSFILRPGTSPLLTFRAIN
Procedure, shortened: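 Confluent V79 MZh hamster fibroblasts expressing human CYP11B2, in 6-well plates. Reaction started with [1,2-3H]-11-deoxycorticosterone (100 nM) plus inhibitor at several concentrations and run 30 min. Chloroform extraction of supernatant, then HPTLC of steroids. Mean of ≥3 experiments, relative SD <25%.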

[2] = biological target: T2, Cytochrome P450 11B1, mitochondrial (Homo sapiens, UniProt P15538); assay: Inhibition of human CYP11B1 expressed in V79 MZh cells using [1,2-3H]-11-deoxycorticosterone as substrate for 6 hrs by HPTLC analysis; assay type: cell-based, V79MZh
T2 sequence (P15538 whole entry): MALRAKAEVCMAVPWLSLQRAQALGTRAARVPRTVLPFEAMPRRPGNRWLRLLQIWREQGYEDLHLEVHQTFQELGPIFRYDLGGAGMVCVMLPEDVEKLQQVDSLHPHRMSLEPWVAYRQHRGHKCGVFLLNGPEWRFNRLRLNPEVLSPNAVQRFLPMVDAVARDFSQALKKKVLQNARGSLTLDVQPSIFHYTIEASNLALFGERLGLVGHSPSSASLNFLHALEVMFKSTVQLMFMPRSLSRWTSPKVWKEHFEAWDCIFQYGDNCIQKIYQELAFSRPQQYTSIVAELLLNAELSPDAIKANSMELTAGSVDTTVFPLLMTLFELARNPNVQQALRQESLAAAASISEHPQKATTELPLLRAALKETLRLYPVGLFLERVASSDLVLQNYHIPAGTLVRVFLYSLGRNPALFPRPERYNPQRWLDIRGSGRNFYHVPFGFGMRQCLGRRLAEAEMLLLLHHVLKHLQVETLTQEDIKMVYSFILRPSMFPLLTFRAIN
Procedure, shortened: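 Hamster fibroblast V79 MZh cells stably expressing human CYP11B1, grown to confluence in 6-well plates. Radiolabelled deoxycorticosterone at 100 nM, test inhibitor across a concentration range, 6 h incubation. Supernatant extracted with chloroform and centrifuged. Steroids redissolved in chloroform and separated by HPTLC. IC50 is the mean of at least three experiments, relative SD below 25%.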

Homo sapiens = species: Homo sapiens; assay: Selectivity index, ratio of IC50 for human CYP11B2 to IC50 for human CYP11B1
Procedure, shortened: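 Calculated as IC50(CYP11B2)/IC50(CYP11B1). Both IC50s come from V79 MZh hamster fibroblasts expressing the human enzyme, with 100 nM radiolabelled deoxycorticosterone: 6 h for 11B1 and 30 min for 11B2. Readout by HPTLC.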

[3] = Cytotoxicity against HEK293 cells assessed as cell viability upto 100 times IC50 concentration for 3 hrs by MTT assay; assay type: cell-based; settings: human, read-out: Activity
Procedure, shortened: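 HEK293 cells in DMEM with 10% FCS, exposed to 0.1 and 1 μM compound for 3 h at 37 °C, 5% CO2, humidified. Then MTT (5 mg/mL stock in PBS) added for a further 3 h. Stopped and lysed with 10% SDS in 0.01 N HCl. Viability from MTT reduction, expressed as % of control.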

[4] = biological target: T3, Steroid 17-alpha-hydroxylase/17,20 lyase (Homo sapiens, UniProt P05093); assay: Inhibition of human CYP17 expressed in Escherichia coli co-transfected with rat NADPH-P450 reductase using progesterone as substrate for 30 mins measured as formation of 17alpha-hydroxyprogesterone and 16alpha-hydroxyprogesterone in presence of NADPH
T3 sequence (P05093 whole entry): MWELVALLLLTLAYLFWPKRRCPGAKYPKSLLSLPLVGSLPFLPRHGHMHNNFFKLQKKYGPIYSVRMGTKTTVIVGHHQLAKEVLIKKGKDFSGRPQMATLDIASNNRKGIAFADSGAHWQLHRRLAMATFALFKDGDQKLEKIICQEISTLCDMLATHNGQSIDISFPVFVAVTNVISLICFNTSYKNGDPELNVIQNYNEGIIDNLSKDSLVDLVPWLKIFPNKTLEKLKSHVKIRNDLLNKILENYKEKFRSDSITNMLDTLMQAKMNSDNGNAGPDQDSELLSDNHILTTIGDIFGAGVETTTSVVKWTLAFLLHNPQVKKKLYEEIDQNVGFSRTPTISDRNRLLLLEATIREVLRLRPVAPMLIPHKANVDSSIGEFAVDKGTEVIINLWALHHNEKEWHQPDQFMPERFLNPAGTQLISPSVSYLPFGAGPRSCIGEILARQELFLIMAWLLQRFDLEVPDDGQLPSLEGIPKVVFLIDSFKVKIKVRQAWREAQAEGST
Procedure, shortened: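 Membrane pellet from E. coli co-expressing human CYP17 and rat NADPH-P450 reductase (lysozyme, sonication, 4 °C). Progesterone 25 μM with NADPH-generating system (NADP+, glucose 6-phosphate, G6P dehydrogenase) and inhibitor, preincubated 5 min at 37 °C. Membranes added, 30 min at 37 °C. Acid quench, ethyl acetate extraction. Readout: 17α- and 16α-hydroxyprogesterone formed. Mean of ≥3 runs.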

Aromatase = biological target: T4, Aromatase (Homo sapiens, UniProt P11511); assay: Inhibition of human placental CYP19 using [1beta-3H]-androstenedione as substrate for 3 hrs measured as formation of [3]H2O in presence of NADPH
T4 sequence (P11511 whole entry): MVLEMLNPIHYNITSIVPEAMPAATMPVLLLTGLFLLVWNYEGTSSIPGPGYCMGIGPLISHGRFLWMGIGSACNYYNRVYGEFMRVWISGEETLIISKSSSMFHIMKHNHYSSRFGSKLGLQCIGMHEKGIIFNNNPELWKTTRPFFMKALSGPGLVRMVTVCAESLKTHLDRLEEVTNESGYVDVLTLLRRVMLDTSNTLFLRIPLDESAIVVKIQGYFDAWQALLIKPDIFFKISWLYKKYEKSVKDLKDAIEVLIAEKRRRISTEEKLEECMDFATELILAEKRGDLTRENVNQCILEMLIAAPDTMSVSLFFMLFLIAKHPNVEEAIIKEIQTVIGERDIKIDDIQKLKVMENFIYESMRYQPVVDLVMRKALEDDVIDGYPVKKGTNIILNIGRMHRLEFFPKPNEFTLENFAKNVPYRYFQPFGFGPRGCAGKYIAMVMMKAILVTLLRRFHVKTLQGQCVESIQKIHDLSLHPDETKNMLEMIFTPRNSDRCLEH
Procedure, shortened: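 Microsomes from fresh human term placenta. [1β-3H]androstenedione 500 nM, NADPH, glucose 6-phosphate and dehydrogenase plus inhibitor in 0.05 M phosphate pH 7.4, preincubated 5 min at 30 °C. Started with microsomal protein and run 3 h. Ethyl acetate stop, HgCl2, dextran-coated charcoal to remove steroids. 3H2O released measured. Mean of ≥3 experiments, RSD <25%.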

Compound | IC50 [1] [nM] | IC50 [2] [nM] | Ratio IC50 (Homo sapiens) | viability at 3 h [3] [%] | IC50 [4] [nM] | IC50 (Aromatase) [nM]
O=c1c(Cc2cccnc2)coc2ccccc12 | > 10000 | > 10000 |  |  |  | 
COc1ccc2c(=O)c(Cn3ccnc3)coc2c1 | 768 | 372 | 2.1 |  |  | 
O=c1cc(Cc2cccnc2)oc2cc(F)ccc12 | > 10000 | > 10000 |  |  |  | 
O=c1c(Cc2c[nH]cn2)coc2cc(F)ccc12 | 94.9 | 9.7 | 9.8 | 95 | > 10000 | 3100
O=c1c(Cc2cccnc2)coc2cc(F)ccc12 | > 10000 | > 10000 |  |  |  | 
O=c1c(Cc2ccncc2)coc2cc(F)ccc12 | 317 | 58.1 | 5.3 | 95 | 6600 | 5000
O=c1c(Cc2c[nH]cn2)coc2ccccc12 | 121 | 29.5 | 4.1 | 95 |  | 
COc1ccc2c(=O)cc(Cc3cccnc3)oc2c1 | > 10000 | > 10000 |  |  |  | 
COc1ccc2c(=O)c(Cc3ccncc3)coc2c1 | 3270 | 612 | 5 |  |  | 
COc1ccc2c(=O)c(Cc3cccnc3)coc2c1 | > 10000 | > 10000 |  |  |  | 
O=c1c(Cn2ccnc2)coc2ccccc12 | 522 | 180 | 2.9 |  |  | 
O=c1cc(Cc2ccncc2)oc2ccccc12 | 1240 | 222 | 5.6 |  |  | 
O=c1c(Cn2ccnc2)coc2cc(F)ccc12 | 214 | 86.9 | 2.5 |  |  | 
O=c1cc(Cc2cccnc2)oc2ccccc12 | > 10000 | > 10000 |  |  |  | 
COc1ccc2c(=O)cc(Cc3ccncc3)oc2c1 | > 5000 | 3600 |  |  |  | 
COc1ccc2c(=O)cc(Cn3ccnc3)oc2c1 | 2270 | 1600 | 1.4 |  |  | 
O=c1cc(Cn2ccnc2)oc2cc(F)ccc12 | 620 | 327 | 1.9 |  |  | 
COc1ccc2c(=O)c(Cc3c[nH]cn3)coc2c1 | 1070 | 109 | 9.8 |  | > 10000 | 7900
O=c1cc(Cc2ccncc2)oc2cc(F)ccc12 | 643 | 82.7 | 7.8 |  | > 10000 | > 10000
O=c1c(Cc2ccncc2)coc2ccccc12 | 954 | 88.2 | 10.8 |  | 4800 | 6100
O=c1cc(Cn2ccnc2)oc2ccccc12 | 500 | 253 | 2 |  |  | 
